The record followed here is publication PMC3535268 (Journal of neuroscience methods, 2011).

Holding throughout (format): biochemical, Fischer 344 rats
Assay [1] relates to Complex II dependent oxygen consumption. The conditions noted are these: log dose response; no observed differences across brain regions. The essentials: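 Brain regions dissected from 16-week male rats; mitochondria purified by differential centrifugation, nitrogen disruption at 1200 psi and Ficoll gradient. Wells got 2.5 or 5 μg protein, were spun 200 × g, and were overlaid with respiration buffer pH 7.2 at 37 °C. […] 5–6 rats/group; two-way ANOVA.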

A further assay addresses Mitochondrial Complex I (Rattus norvegicus, UniProt P03889+Q641Y2). As to the kind of experiment: Mitochondrial Complex I enzyme activity assay.
In assay [2] the test system is Complex I driven oxygen consumption. The following applies: cortical mitochondria. The essentials:
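Cortical mitochondria were isolated by differential centrifugation, nitrogen bomb and Ficoll purification, then seeded on XF24 plates in respiration buffer (mannitol/sucrose/BSA/HEPES/MgCl/KH2PO4, pH 7.2, 37 °C). A modified protocol repeatedly measured O2 consumption in the same well after injecting low rotenone (10 fM, 10 pM, 10 nM; diluted in ethanol). 5–6 rats/group; two-way ANOVA with post hoc tests.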

Each structure is given as a SMILES string. Like-named read-outs stand apart in the source and are kept apart here.

Chain of Mitochondrial Complex I (Q641Y2 34-463): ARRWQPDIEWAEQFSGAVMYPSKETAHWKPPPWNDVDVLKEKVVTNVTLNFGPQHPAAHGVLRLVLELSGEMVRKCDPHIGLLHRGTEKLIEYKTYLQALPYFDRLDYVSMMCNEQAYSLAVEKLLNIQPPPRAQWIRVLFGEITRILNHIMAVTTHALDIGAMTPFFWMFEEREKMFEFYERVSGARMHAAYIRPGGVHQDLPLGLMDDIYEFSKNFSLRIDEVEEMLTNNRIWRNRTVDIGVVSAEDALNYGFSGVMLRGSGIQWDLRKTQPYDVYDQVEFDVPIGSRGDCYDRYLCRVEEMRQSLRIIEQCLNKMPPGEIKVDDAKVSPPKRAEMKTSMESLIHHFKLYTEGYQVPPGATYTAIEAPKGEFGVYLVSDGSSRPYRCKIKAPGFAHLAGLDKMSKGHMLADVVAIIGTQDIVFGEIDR
Chain of Mitochondrial Complex I (P03889 whole entry): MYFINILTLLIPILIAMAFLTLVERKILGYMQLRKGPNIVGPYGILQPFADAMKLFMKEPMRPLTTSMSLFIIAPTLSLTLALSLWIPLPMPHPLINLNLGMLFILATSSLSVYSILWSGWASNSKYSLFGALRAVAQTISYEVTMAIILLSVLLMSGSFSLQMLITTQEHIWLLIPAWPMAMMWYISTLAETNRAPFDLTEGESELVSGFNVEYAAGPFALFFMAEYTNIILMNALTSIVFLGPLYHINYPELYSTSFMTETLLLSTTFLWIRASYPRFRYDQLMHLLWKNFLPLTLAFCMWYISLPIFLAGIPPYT

With `O=C(O)CC(=O)O` [malonate], in assay [1], the “effect on mitochondrial driven oxygen consumption (Complex II)” value is recorded as “dose dependent decrease”.
In the case of `C=C(C)[C@H]1Cc2c(ccc3c2O[C@@H]2COc4cc(OC)c(OC)cc4[C@@H]2C3=O)O1` [rotenone], the IC50 against Mitochondrial Complex I is 0.163 to 0.238 nM. The “effect on mitochondrial oxygen consumption” value in assay [2] (10 pM rotenone, up to 8 min following exposure) is “did not result in any reduction in oxygen consumption”; in assay [2] (10 nM rotenone), “significant reduction in mitochondrial oxygen consumption immediately following exposure”; in assay [2] (10 fM rotenone), “no reduction in oxygen consumption”.
